Measurements taken from PubChem BioAssay.
Calls of active or inactive are those of the source.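 Rule for the calls, unless noted: active = visually confirmed hit in the image check and inhibition above 20%; inconclusive = visually confirmed hit but inhibition not above 20%; inactive = no visual hit in the image check.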

Key:
[1] = inhibitors of TNFa-induced NFkB p65 translocation, primary screen, imaging, HUVEC, MLSMR starter and 10KST1 sets (AID 438;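 active = inhibition above 20% together with a positive visual image hit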;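 note: compound added about 3h40 before a 20 min TNFalpha stimulation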;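 for inhibition: signal is the nuclear over cytoplasmic p65 intensity ratio per well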); conditions: HUVEC TNFa-induced p65 nuclear translocation; cell count: measured here: nuclei count (cytotoxicity indicator), at 2.08 µM; inhibition: at 2 µM, stronger effect = higher value, 0% TNFa-plus-vehicle, 100% no-TNFa wells
[2] = inhibitors of E-selectin induction by TNFa, primary screen, imaging, HUVEC, immunofluorescence, MLSMR starter and 10KST1 sets (AID 487); conditions: HUVEC TNFalpha-induced E-selectin immunofluorescence imaging, at 2 µM; inhibition: stronger effect = higher value; nuclei count: measured here: cell number, toxicity;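 for inhibition: signal is fraction of cell area covered by stained E-selectin grains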;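 for nuclei count: 100% = median nuclei count of all wells on the same plate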
[3] = DUSP6 inhibitors restoring Erk phosphorylation by chemical complementation, primary imaging in DUSP6-transfected HeLa (AID 609;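 active = compounds giving at least 50% inhibition in the cell-based MKP-3 phosphatase rescue imaging test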;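 for inhibition: phospho-Erk level distribution per well compared with pooled transfected vehicle control wells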); conditions: HeLa MKP-3 transfected, phospho-Erk imaging KS statistic, at 10 µM, cells stimulated with TPA for 15 min
[4] = target: Dual specificity protein phosphatase 6 (Homo sapiens) (UniProt Q16828); assay: as above; conditions: HeLa MKP-3 transfected, phospho-Erk imaging KS statistic; at 10 µM; stronger effect = higher value; cells stimulated with TPA for 15 min
Chain of Dual specificity protein phosphatase 6 (Homo sapiens) (Q16828 whole entry, looked up): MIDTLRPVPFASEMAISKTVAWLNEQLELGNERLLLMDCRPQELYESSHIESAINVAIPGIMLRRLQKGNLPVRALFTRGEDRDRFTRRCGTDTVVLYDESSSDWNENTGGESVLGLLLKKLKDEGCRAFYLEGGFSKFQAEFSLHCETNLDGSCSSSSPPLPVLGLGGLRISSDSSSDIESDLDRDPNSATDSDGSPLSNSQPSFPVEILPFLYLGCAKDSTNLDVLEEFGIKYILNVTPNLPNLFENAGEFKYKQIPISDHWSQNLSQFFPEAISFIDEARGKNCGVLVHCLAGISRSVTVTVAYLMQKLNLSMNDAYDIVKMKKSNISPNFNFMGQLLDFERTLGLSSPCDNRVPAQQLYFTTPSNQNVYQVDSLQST

[5] = target: Voltage-gated potassium channel subunit beta-2 (Rattus norvegicus) (UniProt P62483); assay: KvBeta enzyme negative modulators, primary screen, biochemical, NADPH fluorescence (AID 622;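 active = fluorescence slope higher than the sample average by over 3 SD, cut at about -0.22 in these data, passing the limit was not always enough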;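 note: slope of raw intensity against log time taken from 70 to 1610 s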); conditions: recombinant KvBeta, 4-cyanobenzaldehyde reduction, at 10 µM, stronger effect = higher value
Chain of Voltage-gated potassium channel subunit beta-2 (Rattus norvegicus) (P62483 whole entry, looked up): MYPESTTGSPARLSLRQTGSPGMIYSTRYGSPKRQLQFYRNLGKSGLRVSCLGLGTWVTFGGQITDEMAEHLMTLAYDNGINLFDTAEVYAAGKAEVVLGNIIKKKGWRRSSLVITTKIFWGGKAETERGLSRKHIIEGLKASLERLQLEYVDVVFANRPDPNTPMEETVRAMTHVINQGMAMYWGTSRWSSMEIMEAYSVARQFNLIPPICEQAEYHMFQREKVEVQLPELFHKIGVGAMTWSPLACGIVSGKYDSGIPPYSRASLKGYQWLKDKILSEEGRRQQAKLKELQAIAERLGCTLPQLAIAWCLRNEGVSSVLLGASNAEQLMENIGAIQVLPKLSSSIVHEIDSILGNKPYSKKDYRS

[6] = target: Voltage-gated potassium channel subunit beta-2 (Rattus norvegicus) (UniProt P62483); assay: KvBeta positive modulators, primary screen, biochemical, NADPH fluorescence (AID 623;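 active = NADPH fluorescence slope more negative than the mean of all samples by about 3 SD, 99.7% confidence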;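 note: fluorescence intensity change per second fitted from 20 to 320 s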); conditions: Recombinant KvBeta, NADPH fluorescence decrease slope, 10 min; at 10 µM; stronger effect = lower value
[7] = target: Muscarinic acetylcholine receptor M4 (Homo sapiens) (UniProt P08173); assay: compounds altering M4/GIRK thallium flux, either direction, primary screen, M4 allosteric agonist project, cell-based, HEK293 M4/GIRK, BTC-AM (AID 625;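 active = fluorescence slope after compound addition differing from the mean of all tested samples at 99.7% confidence, mostly higher but some lower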;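 note: thallium influx through GIRK channels coupled to M4 in HEK293 cells with BTC-AM dye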); conditions: at 10 µM, actives lie on both sides
Chain of Muscarinic acetylcholine receptor M4 (Homo sapiens) (P08173 whole entry, looked up): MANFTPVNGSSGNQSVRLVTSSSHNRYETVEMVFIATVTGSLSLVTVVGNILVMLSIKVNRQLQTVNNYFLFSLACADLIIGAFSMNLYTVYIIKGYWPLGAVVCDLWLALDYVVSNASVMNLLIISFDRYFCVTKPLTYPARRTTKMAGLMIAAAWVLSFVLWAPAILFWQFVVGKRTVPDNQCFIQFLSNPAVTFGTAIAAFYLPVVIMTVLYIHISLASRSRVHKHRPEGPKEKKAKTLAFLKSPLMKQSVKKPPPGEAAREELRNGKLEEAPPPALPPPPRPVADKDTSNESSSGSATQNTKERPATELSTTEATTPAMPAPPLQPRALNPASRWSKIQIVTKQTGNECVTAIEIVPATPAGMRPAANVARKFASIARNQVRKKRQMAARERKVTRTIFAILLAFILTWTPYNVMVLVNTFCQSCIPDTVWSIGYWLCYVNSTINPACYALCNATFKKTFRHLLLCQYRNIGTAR
Method in brief: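 Material – HEK293 cells with M4 receptor and GIRK channels · Buffer or medium – pH 7.3 thallium assay buffer · Doses – one dose, 10 µM final · Timing – cells overnight at 37 °C, BTC-AM loading 1 h, reads 2 min total · Measured by – kinetic fluorescence with BTC-AM dye · Controls – carbachol and DMSO controls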

[8] = inhibitors of larval lipid processing in zebrafish, primary screen, whole organism, PED6 fluorescence, gall bladder and intestine (AID 686;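 active = a full or partial loss of lipid-probe fluorescence in the fish gall bladder, intestine or both, judged by eye; inactive = no fluorescence loss, or compound toxic to the fish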;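 note: larvae 5 to 7 days old with five fish per well; signal comes from phospholipase A2 cleavage of quenched PED6 carried via bile; overnight exposure to compound and PED6 before scoring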); conditions: Zebrafish larvae PED6 lipid processing, fluorescence scoring; screened at 20 µM (by protocol)
Method in brief: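 system = live zebrafish larvae aged 5-7 days, whole organism | probe or stimulus = ingested quenched lipid PED6 at 100 nM | doses = 20 µM single dose | timing = overnight exposure | detection = fluorescence microscopy with visual scoring of gall bladder and intestine | read-out = visual per-well fluorescence inhibition score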

[9] = inhibitors of Chlamydomonas gravitaxis, primary screen, whole organism, Chlamydomonas reinhardtii, WT vs cilia-less mutant, absorbance, 96-well (AID 463189;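 active = inhibition at or above 50% relative to wild type and mutant plate controls; inactive = inhibition below 50%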;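 note: 0% = wild type cc124 cells in DMSO and 100% = ciliumless bld1 mutant cells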); conditions: OD600 absorbance, 2 days, at 10 µM, stronger effect = higher value
[10] = measured here: cell density z-score
[11] = measured here: nuclear c-Myc green intensity z-score
[12] = measured here: nuclear pErk red intensity z-score, stronger effect = higher value

| Structure (SMILES) | cell count [1] | inhibition [1] | inhibition [2] | nuclei count [2] | z-score [3, 10] | z-score [3, 11] | z-score [3, 12] | inhibition [4] | fluorescence slope [5] | NADPH fluorescence slope [6] | fluorescence slope [7] | outcome [8] | inhibition [9] |
| --- | --- | --- | --- | --- | --- | --- | --- | --- | --- | --- | --- | --- | --- |
| Cc1ccc(C(=O)C2C(c3cccs3)NC(=O)NC2(O)C(F)(F)F)cc1 (stereo unspecified) | 716 | -7.3% (inactive) | -170% (inactive) | 142% | -0.552 | -0.778 | 0.548 | -4.27% (inactive) | -0.482 (inactive) | -7.6e-05 (inactive) | 0.00668 (inactive) | inactive | -6.21% (inactive) |
| N#CC1=C(N)OC2=C(C(=O)CCC2)[C@]12C(=O)N(CC(N)=O)c1ccccc12 | 485 | -9.7% (inactive) | -41.1% (inactive) | 130% | -0.751 | 0.747 | -0.43 | -7.28% (inactive) | -0.431 (inactive) | -3e-05 (inactive) | 0.00487 (inactive) | inactive | -0.197% (inactive) |
| O=C1CC(c2ccco2)CC(O)=C1C=NCCN1CCN(C2CC(=O)N(c3ccccc3)C2=O)CC1 (stereo unspecified) | 378 | -0.3% (inactive) | -133% (inactive) | 162% | -1.98 | 0.592 | 0.0438 | -4.78% (inactive) | -0.462 (inactive) | -6e-05 (inactive) | 0.00456 (inactive) | inactive | -7.38% (inactive) |
| COC(=O)C(C)Sc1nc2c(c(=O)n(C)c(=O)n2C)n1CCC(C)C (stereo unspecified) | 630 | 0.3% (inactive) | -5.5% (inactive) | 179% | 0.304 | -0.191 | -1.37 | 3.42% (inactive) | -0.42 (inactive) | -1.8e-05 (inactive) | 0.00499 (inactive) | inactive | 4.36% (inactive) |
| CC1(C)CCN(Cc2ccccc2)C1CC#N (stereo unspecified) | 572 | -1.7% (inactive) | -7.9% (inactive) | 134% | -0.215 | -0.992 | 0.527 | 3.97% (inactive) | -0.353 (inactive) | 8.5e-06 (inactive) | 0.00545 (inactive) | inactive | 34.2% (inactive) |
| COC(=O)/C=c1/s/c(=C(/C#N)C(=O)N2CCCCC2)n(-c2ccccc2)c1=O | 585 | -0.7% (inactive) | -20.5% (inactive) | 90.8% | -0.699 | 0.059 | 0.258 | -5.81% (inactive) | -0.546 (inactive) | -1.7e-05 (inactive) | 0.00519 (inactive) | inactive | 15.4% (inactive) |
| CC(=O)NC(=O)Nc1sc(=S)n(C)c1C | 329 | -4.5% (inactive) | -21.6% (inactive) | 71.6% | 0.847 | -2.04 | 0.71 | 9.82% (inactive) | -0.515 (inactive) | 4.8e-06 (inactive) | 0.00528 (inactive) | inactive | 30.1% (inactive) |
| O=C(NCCN1CCOCC1)c1ccc(=O)oc1 | 515 | -7.5% (inactive) | 70.5% (active) | 102% | 0.12 | 1.12 | 0.0878 | 4.37% (inactive) | -0.481 (inactive) | -8.3e-05 (inactive) | 0.0085 (inactive) | inactive | -15.9% (inactive) |
| Cc1cc(=O)oc(C)c1C(=O)NCC(C)NC(=O)c1c(C)cc(=O)oc1C (stereo unspecified) | 531 | 3.7% (inactive) | 32.8% (inactive) | 164% | 0.5 | -1.12 | -0.355 | 19.8% (inactive) | -0.384 (inactive) | -5.3e-05 (inactive) | 0.00562 (inactive) | inactive | 20.8% (inactive) |
| COc1cc(C2C(C(C)=O)=C(O)C(=O)N2c2ccc(Br)cn2)ccc1O (stereo unspecified) | 406 | -8.5% (inactive) | -148% (inactive) | 180% | -0.216 | -0.848 | 0.128 | -2.59% (inactive) | -0.446 (inactive) | -0.000114 (inactive) | 0.00394 (inactive) | inactive | 23.7% (inactive) |
| Nc1nc2n(n1)C(c1cccs1)CC(c1ccc(F)cc1)N2 (stereo unspecified) | 385 | 5.4% (inactive) | -40.7% (inactive) | 141% | 0.349 | 0.295 | -0.128 | 5.65% (inactive) | -0.436 (inactive) | -0.000111 (inactive) | 0.00473 (inactive) | inactive | 0.994% (inactive) |
| COc1ccc(C2Nc3ccccc3C(=O)N2Cc2ccco2)cc1CN1C(=O)c2ccccc2C1=O (stereo unspecified) | 691 | -6.9% (inactive) | 20.3% (inactive) | 132% | 0.751 | -1.72 | 0.41 | 9.07% (inactive) | -0.461 (inactive) | -4.4e-05 (inactive) | 0.00497 (inactive) | inactive | 8.71% (inactive) |
| CCN(CC)CCCN1C(=O)C(=O)/C(=C(/O)c2ccc3c(c2)CC(C)O3)C1c1ccncc1 (stereo unspecified) | 613 | -2.6% (inactive) | -3.9% (inactive) | 154% | 1.2 | -0.776 | -1.04 | 19.4% (inactive) | -0.478 (inactive) | -4.1e-05 (inactive) | 0.00593 (inactive) | inactive | 17% (inactive) |
| COC(=O)c1ccc(CN(C(C)=O)c2ccccc2)o1 | 547 | 0.8% (inactive) | -113% (inactive) | 141% | 0.183 | -0.22 | -0.676 | 15.4% (inactive) | -0.471 (inactive) | -9.4e-05 (inactive) | 0.00509 (inactive) | inactive | 34.2% (inactive) |
| CCc1nc2c(sc3nc(N4CCOCC4)c4c(c32)CC(C)(C)OC4)c(=O)o1 | 537 | 0.8% (inactive) | -123% (inactive) | 140% | -0.303 | 0.948 | -1.15 | 3.42% (inactive) | -0.479 (inactive) | -8.3e-05 (inactive) | 0.00481 (inactive) | inactive | -8.15% (inactive) |
| COCCCNc1nc2c(c(=O)[nH]c(=O)n2C)n1CC(O)COc1ccccc1 (stereo unspecified) | 379 | 6.8% (inactive) | -63.3% (inactive) | 128% | -0.311 | -0.833 | 1.79 | -0.608% (inactive) | -0.444 (inactive) | -7.9e-05 (inactive) | 0.00457 (inactive) | inactive | 23.4% (inactive) |
| COc1ccc(N2C(=O)C3C(C2=O)C2C=CC3C23CC3)c(OC)c1 (stereo unspecified) | 517 | -4.2% (inactive) | 41.1% (inactive) | 197% | 0.465 | -0.843 | 1.05 | 11.9% (inactive) | -0.422 (inactive) | -4.3e-05 (inactive) | 0.00475 (inactive) | inactive | 24.5% (inactive) |
| CCN(CC)C(=O)C1CCN(c2ncnc3c2cnn3-c2ccc(C)cc2C)CC1 | 622 | -8.2% (inactive) | -52.3% (inactive) | 178% | 1.38 | -1.28 | 0.399 | 11.4% (inactive) | -0.416 (inactive) | -4.9e-05 (inactive) | 0.00727 (inactive) | inactive | 27.9% (inactive) |
| N#Cc1nc(COc2ccccc2Cl)oc1NCc1ccc(F)cc1 | 432 | -1.7% (inactive) | -89.3% (inactive) | 182% | -1.38 | 0.104 | 0.625 | 2.71% (inactive) | -0.373 (inactive) | -3.8e-05 (inactive) | 0.00509 (inactive) | inactive | -1.44% (inactive) |
| COc1ccccc1-n1c(N)c(C(=O)NCC2CCCO2)c2nc3ccccc3nc21 (stereo unspecified) | 630 | -11.8% (inactive) | -49.3% (inactive) | 160% | 1.5 | -1.96 | 0.209 | 14.7% (inactive) | -0.0437 (inactive) | 2e-05 (inactive) | 0.00576 (inactive) | inactive | 19.9% (inactive) |
| COc1ccc(OC)c(C2/C(=C(/O)c3ccccc3)C(=O)C(=O)N2Cc2ccco2)c1 (stereo unspecified) | 675 | -11.7% (inactive) | -58% (inactive) | 169% | 0.317 | -0.841 | 0.437 | -11.4% (inactive) | -0.522 (inactive) | -2.7e-05 (inactive) | 0.00485 (inactive) | inactive | 5.53% (inactive) |
| Cc1ccc(-c2nn(C)c(=O)c3ccccc23)cc1CN1CCOCC1 | 424 | -0.6% (inactive) | -40.3% (inactive) | 145% | 0.246 | 0.445 | -0.955 | 6.04% (inactive) | -0.452 (inactive) | -3.3e-05 (inactive) | 0.00454 (inactive) | inactive | -2.85% (inactive) |
| COc1cccc(C(=O)N2CCN(Cc3ccccn3)CC2)c1OC | 503 | -5.7% (inactive) | -70.6% (inactive) | 158% | -2.51 | 0.355 | 0.989 | -12.3% (inactive) | -0.466 (inactive) | -5.6e-05 (inactive) | 0.00645 (inactive) | inactive | 1.71% (inactive) |
| CC1(C)Cc2c(C#N)c(N3CCN(C(=O)c4ccco4)CC3)nc(Cc3ccccc3)c2CO1 | 541 | -6.6% (inactive) | 2.1% (inactive) | 97.1% | 1.26 | -0.345 | -0.81 | 12.8% (inactive) | -0.499 (inactive) | 4.3e-05 (inactive) | 0.00414 (inactive) | inactive | 16.1% (inactive) |
| Cc1c2c([n+]3n1CCC3)CC(C)(C)CC2=O | 617 | 10.2% (inactive) | -23.3% (inactive) | 121% | -0.832 | 1.36 | 0.404 | -7.67% (inactive) | -0.443 (inactive) | -3.2e-05 (inactive) | 0.00512 (inactive) | inactive | -11.5% (inactive) |
| O=C(CN1C(=O)c2ccccc2S1(=O)=O)NCCSCc1ccco1 | 373 | -5.5% (inactive) | -25.2% (inactive) | 142% | 0.363 | 0.199 | 0.301 | 20.2% (inactive) | -0.457 (inactive) | -0.000137 (inactive) | 0.00395 (inactive) | inactive | -7.41% (inactive) |
| COc1ccc(C2C=C(c3ccc(C)cc3)Nc3ncnn32)cc1 (stereo unspecified) | 538 | 0.8% (inactive) | 22.6% (inactive) | 156% | -1.85 | 1.16 | 0.377 | -3.97% (inactive) | -0.0165 (inactive) | -1.6e-05 (inactive) | 0.00462 (inactive) | inactive | 2.98% (inactive) |
